What was measured:
[1] = target: T1, Large neutral amino acids transporter small subunit 1 (Homo sapiens, UniProt Q01650); experiment: Inhibition of human LAT1 expressed in HEK cells assessed as reduction in uptake of [3H]-gabapentin at 200 uM after 3 mins by scintillation counting based cis-inhibition assay; type: cell-based; details: HEK293
Method in brief: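 HEK cells stably transfected with human LAT-1 cDNA. Test agent at 200 μM competed with [3H]-gabapentin for cellular uptake. Results are % inhibition relative to background signal without inhibitor, with mean of at least three experiments.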

[2] = target: T1, Large neutral amino acids transporter small subunit 1; experiment: Substrate activity at human LAT1 expressed in HEK cells assessed as efflux rate of [3H]-gabapentin at 200 uM after 5 to 180 secs by scintillation counting based trans-stimulation assay; type: cell-based; details: HEK293
Method in brief: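 HEK-hLAT1 cells were preloaded with [3H]-gabapentin, then incubated with test agent at 200 μM. Efflux rate (fmol/min) was compared with efflux in the agent's absence and with L-leucine and L-arginine as positive and negative controls and L-phenylalanine and L-tyrosine as parent amino acids. Mean of at least three experiments.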

[3] = target: T1, Large neutral amino acids transporter small subunit 1; experiment: Inhibition of human LAT1 expressed in HEK cells assessed as reduction in uptake of [3H]-gabapentin after 3 mins by scintillation counting based cis-inhibition assay; type: cell-based, HEK293

T1 sequence (Q01650 whole entry): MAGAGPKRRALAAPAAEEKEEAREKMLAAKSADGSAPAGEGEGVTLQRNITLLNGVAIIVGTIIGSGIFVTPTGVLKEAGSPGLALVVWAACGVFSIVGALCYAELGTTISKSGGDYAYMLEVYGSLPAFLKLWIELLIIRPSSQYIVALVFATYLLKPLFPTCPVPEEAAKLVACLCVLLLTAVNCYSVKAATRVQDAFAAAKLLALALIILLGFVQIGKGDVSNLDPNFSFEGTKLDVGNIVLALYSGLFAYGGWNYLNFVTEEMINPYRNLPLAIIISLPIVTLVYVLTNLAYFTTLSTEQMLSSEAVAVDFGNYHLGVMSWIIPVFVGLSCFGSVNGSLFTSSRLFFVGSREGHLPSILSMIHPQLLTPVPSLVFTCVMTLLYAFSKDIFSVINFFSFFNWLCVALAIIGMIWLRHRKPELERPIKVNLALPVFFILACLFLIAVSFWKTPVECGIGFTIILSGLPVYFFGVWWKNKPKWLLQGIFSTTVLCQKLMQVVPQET

| SMILES | inhibition [1] | Activity [2] | IC50 [3] |
| --- | --- | --- | --- |
| N[C@@H](Cc1cccc(I)c1)C(=O)O | 91% | 1.9 fmol/min | – |
| CC(C)(C)c1cc(C[C@H](N)C(=O)O)ccc1O | 81% | 1.5 fmol/min | – |
| N=C(N)NCCC[C@H](N)C(=O)O | 49% | 0.8 fmol/min | – |
| CC(C)c1cc(C[C@H](N)C(=O)O)ccc1O | 80% | 2.8 fmol/min | – |
| Cc1ccc(C[C@H](N)C(=O)O)cc1 | 86% | 2.7 fmol/min | – |
| N[C@@H](Cc1ccccc1)C(=O)O | 85% | 3.6 fmol/min | – |
| N[C@@H](Cc1ccc(O)c(Br)c1)C(=O)O | 86% | 1.8 fmol/min | – |
| CC(C)(C)c1cccc(C[C@H](N)C(=O)O)c1 | 87% | 1.5 fmol/min | – |
| Cc1cc(C[C@H](N)C(=O)O)ccc1O | 56% | 3.3 fmol/min | – |
| N[C@@H](Cc1ccc(O)c(Cl)c1)C(=O)O | 63% | 2.7 fmol/min | – |
| N[C@@H](Cc1cccc(Cc2ccccc2)c1)C(=O)O | 98% | 0.8 fmol/min | 7.3 µM |
| N[C@@H](Cc1cccc(F)c1)C(=O)O | 79% | 2.3 fmol/min | – |
| CC(C)C[C@H](N)C(=O)O | 78% | 3.5 fmol/min | – |
| COc1ccc(C[C@H](N)C(=O)O)cc1C | 75% | 2.9 fmol/min | – |
| CCc1cccc(C[C@H](N)C(=O)O)c1 | 77% | 3.1 fmol/min | – |
| CC(C)c1cccc(C[C@H](N)C(=O)O)c1 | 91% | 1.7 fmol/min | – |
| N[C@@H](Cc1ccc(O)c(-c2ccccc2)c1)C(=O)O | 83% | 1.2 fmol/min | – |
| N[C@@H](Cc1cccc(Cl)c1)C(=O)O | 84% | 2.6 fmol/min | – |
| N[C@@H](Cc1ccc(O)cc1)C(=O)O | 68% | 2.1 fmol/min | – |
| N[C@@H](Cc1cccc(Br)c1)C(=O)O | 86% | 3 fmol/min | – |
| N[C@@H](Cc1cccc(-c2ccccc2)c1)C(=O)O | 98% | 0.8 fmol/min | 6.6 µM |
| N[C@@H](Cc1ccc(O)c(I)c1)C(=O)O | 77% | 2.4 fmol/min | – |
| N[C@@H](Cc1ccc(O)c(Cc2ccccc2)c1)C(=O)O | 96% | 1.3 fmol/min | 9.1 µM |
| CCc1cc(C[C@H](N)C(=O)O)ccc1O | 68% | 2.4 fmol/min | – |
| N[C@@H](Cc1ccc(O)c(F)c1)C(=O)O | 63% | 3 fmol/min | – |

From ChEMBL document CHEMBL3808321, “LAT-1 activity of meta-substituted phenylalanine and tyrosine analogs” (Bioorg Med Chem Lett, 2016)
